According to ChEMBL document CHEMBL1122347, “synthesis and antihypertensive activity of 2-sulfonamido- and 2-sulfamido-1,3,4,6,7,11b alpha-hexahydro-2H-benzo[a]quinolizines” (1983):
Several values for one entry are separate records, joined by “and”; a condition that tells them apart may be missing. Equal values may be shown once. Activity calls are given as the source filed them. The calls are words filed in the database; no cut-off is given here.

Columns and labels:
[1] = system: Rattus norvegicus; assay: Antihypertensive activity in DOCA/saline rat dosed at 50 mg/kg, administered perorally expressed as percent fall in blood pressure after 2 h; NS is not significant; assay type: functional, organism-based; set-up: dose 50 mg/kg
Method in brief: (§1)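 Hypertensive rats were kept only if systolic pressure was at least 155 mmHg, in groups of four. They were dosed orally in 0.5% (hydroxypropyl)methylcellulose/0.9% saline vehicle (10 mL/kg), with a vehicle-alone control. Systolic pressure was measured by tail-cuff with a pneumatic pulse transducer in 37 °C housing before dosing and at 2, 6 and 24 h. Heart rate was taken from pulse traces. Means ± SE; ANOVA against control, p > 0.05 nonsignificant.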

[2] = system: Rattus norvegicus; assay: Antihypertensive activity in DOCA/saline rat dosed at 50 mg/kg, administered perorally expressed as percent fall in blood pressure after 6 h; NS is not significant; assay type: functional, organism-based; set-up: dose 50 mg/kg; method in brief: as §1
[3] = system: Rattus norvegicus; assay: Antihypertensive activity in DOCA/saline rat dosed at 50 mg/kg, administered perorally expressed as percent rise in heart rate after 6 h; NS is not significant; assay type: functional, organism-based; set-up: dose 50 mg/kg; method in brief: as §1
[4] = system: Rattus norvegicus; assay: (§2) Antihypertensive activity in DOCA/saline rat dosed at 50 mg/kg, administered perorally expressed as percent rise in heart rate after 2 h; NS is not significant; assay type: functional, organism-based; set-up: dose 50 mg/kg; method in brief: as §1
[5] = system: Rattus norvegicus; assay: Antihypertensive activity in DOCA/saline rat dosed at 50 mg/kg, administered perorally expressed as percent fall in blood pressure after 2 h; assay type: functional; conditions: route oral; method in brief: as §1
[6] = system: Rattus norvegicus; assay: Antihypertensive activity in DOCA/saline rat dosed at 50 mg/kg, administered perorally expressed as percent rise in heart rate after 6 h; NS is not significant,; assay type: functional, organism-based; set-up: dose 50 mg/kg; method in brief: as §1
[7] = system: Rattus norvegicus; assay: Antihypertensive activity in DOCA/saline rat dosed at 50 mg/kg administered perorally expressed as percent rise in heart rate after 2 h; NS is not significant; assay type: functional, organism-based; set-up: dose 50 mg/kg; method in brief: as §1
[8] = system: Rattus norvegicus; assay: Antihypertensive activity in DOCA/saline rat dosed at 50 mg/kg, administered perorally expressed as percent rise in heart rate after 2 h; assay type: functional; conditions: route oral; method in brief: as §1
[9] = system: Rattus norvegicus; assay: Antihypertensive activity in DOCA/saline rat dosed at 50 mg/kg, administered perorally expressed as percent fall in blood pressure after 6 h; assay type: functional; conditions: route oral; method in brief: as §1
[10] = species: Rattus norvegicus; conditions: 2 mg/kg
[11] = species: Rattus norvegicus; conditions: Heart, 2 mg/kg
[12] = system: Rattus norvegicus; assay: Antihypertensive activity in DOCA/saline rat dosed at 25 mg/kg, administered perorally expressed as percent rise in heart rate after 2 h; NS is not significant; assay type: functional, organism-based; set-up: dose 25 mg/kg; method in brief: as §1
[13] = system: Rattus norvegicus; assay: Antihypertensive activity in DOCA/saline rat dosed at 50 mg/kg, po administered perorally expressed as percent rise in heart rate after 2 h; assay type: functional; method in brief: as §1
[14] = system: Rattus norvegicus; assay: Antihypertensive activity in DOCA/saline rat dosed at 25 mg/kg, administered perorally expressed as percent rise in heart rate after 6 h; NS is not significant; assay type: functional, organism-based; set-up: dose 25 mg/kg; method in brief: as §1
[15] = system: Rattus norvegicus; assay: Antihypertensive activity in DOCA/saline rat dosed at 25 mg/kg, administered perorally expressed as percent fall in blood pressure after 6 h; NS is not significant; assay type: functional, organism-based; set-up: dose 25 mg/kg; method in brief: as §1
[16] = system: Rattus norvegicus; assay: Antihypertensive activity in DOCA/saline rat dosed at 25 mg/kg, administered perorally expressed as percent fall in blood pressure after 2 h; NS is not significant; assay type: functional, organism-based; set-up: dose 25 mg/kg; method in brief: as §1
[17] = system: Rattus norvegicus; assay: Antihypertensive activity in DOCA/saline rat dosed at 50 mg/kg, administered perorally expressed as percent rise in heart rate after 6 h; assay type: functional; conditions: route oral; method in brief: as §1
[18] = system: Rattus norvegicus; assay: Antihypertensive activity in DOCA/saline rat dosed at 25 mg/kg, administered perorally expressed as percent fall in blood pressure after 2 h; assay type: functional; conditions: route oral; method in brief: as §1
[19] = system: Rattus norvegicus; assay: Antihypertensive activity in DOCA/saline rat dosed at 25 mg/kg, po administered perorally expressed as percent rise in heart rate after 2 h; NS is not significant; assay type: functional, organism-based; set-up: dose 25 mg/kg; method in brief: as §1
[20] = system: Rattus norvegicus; assay: Antihypertensive activity in DOCA/saline rat dosed at 25 mg/kg, administered perorally expressed as percent fall in blood pressure after 6 h; assay type: functional; conditions: route oral; method in brief: as §1
[21] = system: Rattus norvegicus; assay: Antihypertensive activity in DOCA/saline rat dosed at 10 mg/kg, administered perorally expressed as percent fall in blood pressure after 2 h; assay type: functional; conditions: route oral; method in brief: as §1
[22] = system: Rattus norvegicus; assay: Antihypertensive activity in DOCA/saline rat dosed at 50 mg/kg, administered perorally expressed as percent rise in heart rate after 2 h; NS is not significant,; assay type: functional, organism-based; set-up: dose 50 mg/kg; method in brief: as §1
[23] = system: Rattus norvegicus; assay: Antihypertensive activity in DOCA/saline rat dosed at 10 mg/kg, administered perorally expressed as percent fall in blood pressure after 6 h; NS is not significant; assay type: functional, organism-based; set-up: dose 10 mg/kg; method in brief: as §1
[24] = system: Rattus norvegicus; assay: Antihypertensive activity in DOCA/saline rat dosed at 10 mg/kg, administered perorally expressed as percent rise in heart rate after 6 h; NS is not significant; assay type: functional, organism-based; set-up: dose 10 mg/kg; method in brief: as §1
[25] = system: Rattus norvegicus; assay: Antihypertensive activity in DOCA/saline rat dosed at 10mg/kg, administered perorally expressed as percent rise in heart rate after 2 h; assay type: functional; method in brief: as §1
[26] = system: Rattus norvegicus; assay: as §2; assay type: functional, organism-based; set-up: dose 50 mg/kg; method in brief: as §1; remark: listed apart in the source
[27] = system: Rattus norvegicus; assay: Antihypertensive activity in DOCA/saline rat dosed at 25 mg/kg, po administered perorally expressed as percent rise in heart rate after 6 h; NS is not significant; assay type: functional, organism-based; set-up: dose 25 mg/kg; method in brief: as §1
[28] = system: Rattus norvegicus; assay: Antihypertensive activity in DOCA/saline rat dosed at 10 mg/kg, administered perorally expressed as percent fall in blood pressure after 2 h; NS is not significant; assay type: functional, organism-based; set-up: dose 10 mg/kg; method in brief: as §1
[29] = system: Rattus norvegicus; assay: Antihypertensive activity in DOCA/saline rat dosed at 10mg/kg, administered perorally expressed as percent fall in blood pressure after 6 h; NS is not significant; assay type: functional, organism-based; method in brief: as §1
[30] = system: Rattus norvegicus; assay: Antihypertensive activity in DOCA/saline rat dosed at 50 mg/kg, po expressed as percent rise in heart rate after 2 h; assay type: functional; method in brief: as §1
[31] = system: Rattus norvegicus; assay: Antihypertensive activity in DOCA/saline rat dosed at 50 mg/kg, po expressed as percent fall in blood pressure after 6 h; NS is not significant; assay type: functional, organism-based; set-up: dose 50 mg/kg; method in brief: as §1
[32] = system: Rattus norvegicus; assay: Antihypertensive activity in DOCA/saline rat dosed at 50 mg/kg, po expressed as percent fall in blood pressure after 2 h; assay type: functional; method in brief: as §1
[33] = system: Rattus norvegicus; assay: Antihypertensive activity in DOCA/saline rat dosed at 50 mg/kg, po expressed as percent rise in heart rate after 6 h; NS is not significant; assay type: functional, organism-based; set-up: dose 50 mg/kg; method in brief: as §1

SMILES	Decrease in blood pressure [1]	Decrease in blood pressure [2]	Rise HR [3]	Rise HR [4]	Decrease in blood pressure [5]	Decrease in blood pressure [9]	also measured
CN([C@@H]1CCN2CCc3ccccc3[C@@H]2C1)S(C)(=O)=O	inactive	inactive	inactive	inactive			
COc1cc2c(cc1OC)[C@@H]1C[C@H](NS(N)(=O)=O)CCN1CC2.Cl		inactive	inactive	inactive	22%		
CS(=O)(=O)N[C@H]1CCN2CCc3ccccc3[C@@H]2C1	inactive	inactive					Rise HR [6]: inactive; Rise HR [7]: inactive
CNS(=O)(=O)N[C@@H]1CCN2CCc3ccccc3[C@@H]2C1.Cl			inactive		35%	18%	Rise HR [8]: 23%
NNc1nncc2ccccc12							Decrease in blood pressure [10]: inactive; Rise HR [11]: inactive
CCCS(=O)(=O)N(C)[C@@H]1CCN2CCc3ccccc3[C@@H]2C1.Cl		inactive			38%		Rise HR [12]: inactive; Rise HR [13]: 15%; Rise HR [14]: inactive; Decrease in blood pressure [15]: inactive; Decrease in blood pressure [16]: inactive; Rise HR [17]: 21%
O=S(=O)(N[C@@H]1CCN2CCc3ccccc3[C@@H]2C1)c1ccccc1	inactive	inactive	inactive	inactive			
CCS(=O)(=O)N(C)[C@@H]1CCN2CCc3ccccc3[C@@H]2C1.Cl							Rise HR [12]: inactive; Decrease in blood pressure [18]: 36%; Rise HR [14]: inactive; Decrease in blood pressure [15]: inactive
CS(=O)(=O)N[C@@H]1CCN2CCc3ccccc3[C@@H]2C1.Cl					53%	68%	Decrease in blood pressure [18]: 50%; Rise HR [19]: inactive; Decrease in blood pressure [20]: 50%; Increase in heart rate [3]: inactive; Decrease in blood pressure [21]: 28%; Rise HR [14]: inactive; Increase in heart rate [22]: Not significant; Decrease in blood pressure [23]: inactive; Rise HR [24]: inactive; Rise HR [25]: 39%
Cl.O=S(=O)(N[C@@H]1CCN2CCc3ccccc3[C@@H]2C1)N1CCCC1	inactive	inactive	inactive				Rise HR [8]: 22%
CCS(=O)(=O)N[C@@H]1CCN2CCc3ccccc3[C@@H]2C1.Cl				inactive		43%	Rise HR [12]: inactive; Rise HR [26]: inactive; Decrease in blood pressure [18]: 42%; Rise HR [6]: inactive; Rise HR [27]: inactive; Decrease in blood pressure [15]: inactive; Decrease in blood pressure ([5]; 50 mg/kg): 56% and 37%; Rise HR [17]: 22%
CCCS(=O)(=O)N[C@@H]1CCN2CCc3ccccc3[C@@H]2C1.Cl			inactive		28%	46%	Rise HR [8]: 14%
CN(C)S(=O)(=O)N[C@@H]1CCN2CCc3ccccc3[C@@H]2C1.Cl			inactive	inactive	45%	31%	
Cl.NS(=O)(=O)N[C@@H]1CCN2CCc3ccccc3[C@@H]2C1			inactive		48%	50%	Rise HR [8]: 24%; Decrease in blood pressure [28]: inactive; Rise HR [24]: inactive; Decrease in blood pressure [29]: inactive; Rise HR [25]: 24%
O=S(=O)(Nc1ccccc1)N[C@@H]1CCN2CCc3ccccc3[C@@H]2C1	inactive	inactive	inactive	inactive			
Cl.O=S(=O)(N[C@H]1CCN2CCc3ccccc3[C@@H]2C1)c1ccccc1	inactive		inactive	inactive		18%	
COc1cc2c(cc1OC)[C@@H]1C[C@H](NS(C)(=O)=O)CCN1CC2.Cl			inactive		44%	35%	Rise HR [8]: 16%
CS(=O)(=O)N[C@@H]1CCN2CCc3ccc(Cl)cc3[C@@H]2C1	inactive	inactive	inactive	inactive			
Cc1ccc(N(CC2=NCCN2)c2cccc(O)c2)cc1 [PHENTOLAMINE]							Rise HR [30]: 23%; Decrease in blood pressure [31]: inactive; Decrease in blood pressure [32]: 36%; Rise HR [33]: inactive
CCN(CC)S(=O)(=O)N[C@@H]1CCN2CCc3ccccc3[C@@H]2C1.Cl		inactive	inactive	inactive	29%		
CCS(=O)(=O)N[C@H]1CCN2CCc3ccccc3[C@@H]2C1	inactive	inactive	inactive	inactive			
